Published values gathered from unrelated publications.
Each line is one published result; the experiments were not run side by side.
MAOB: Amine oxidase [flavin-containing] B (MAOB, Homo sapiens, UniProt P27338)
HCK: Tyrosine-protein kinase HCK (HCK, Homo sapiens, UniProt P08631)

target | test | setting | measurement | result | Compound
MAOB | enzyme activity, inhibitor | 1 µM | inhibition | < 5% | COc1cccc(NC(=O)c2ccc3c(c2)C(=O)NC3=O)c1
HCK | binding, competition with immobilised ligand | 0.5 µM | remaining binding | 98% | CCCCC(=O)Nc1ccc(-c2ccc3ncn(CCC)c(=O)c3c2)cn1
GUK1 (Homo sapiens, UniProt Q16774) | enzyme activity, substrate | – | Km | 14.9 µM | Nc1nc2c(ncn2[C@@H]2O[C@H](COP(=O)(O)O)[C@@H](O)[C@H]2O)c(=O)[nH]1
NUAK family SNF1-like kinase 2 (NUAK2, Homo sapiens, UniProt Q9H093) | binding, competition with immobilised ligand | 1 µM | remaining binding | 26% | Cc1cc(S(=O)(=O)N[C@H]2CC[C@H](CN3CCN(c4ccc(C5CCC(=O)NC5=O)cc4F)CC3)CC2)ccc1Nc1ncc(C(F)(F)F)c(N2CCC[C@](C)(O)C2)n1 (stereo partly shown)
Lactoylglutathione lyase (GLO1, Homo sapiens, UniProt Q04760) | enzyme activity, inhibitor | 1 µM | inhibition | 13.6% | O=C(N[C@@H](CSCc1nc2cc([N+](=O)[O-])ccc2[nH]1)C(=O)NO)c1ccccc1
Beta-1 adrenergic receptor (ADRB1, Homo sapiens, UniProt P08588) | ligand displacement, radioligand | 10 µM | inhibition | < 50% | NC/C(=C\F)COc1cccc(Cn2c(=S)[nH]c(=O)c3[nH]cnc32)c1
Dual specificity tyrosine-phosphorylation-regulated kinase 4 (DYRK4, Homo sapiens, UniProt Q9NR20) | enzyme activity, inhibitor | 0.2 µM | inhibition | 4.78% | C#Cc1cc(-c2cc(Nc3nc(N[C@@H](C)c4ccc(F)cn4)ncc3Cl)n[nH]2)ccc1C=O
MAOB | enzyme activity, inhibitor | 1 µM | inhibition | < 5% | O=C(Nc1ccccc1Br)c1ccc2c(c1)C(=O)NC2=O
Caspase-1 (Casp1, Mus musculus, UniProt P29452) | enzyme activity, inhibitor | – | kinact/KI | 4.27e+06 M⁻¹ s⁻¹ | C[C@H](NC(=O)C(=O)Nc1ccccc1C(C)(C)C)C(=O)N[C@@H](CC(=O)O)C(=O)COc1c(F)c(F)cc(F)c1F
MAOB | enzyme activity, inhibitor | 1 µM | inhibition | 97.5% | O=C(Nc1ccc(Cl)c(Br)c1)c1ccc2c(c1)C(=O)NC2=O
Ribosomal protein S6 kinase alpha-6, N-terminal kinase domain (RPS6KA6, Homo sapiens, UniProt Q9UK32) | cell-free assay | 0.1 µM | remaining signal | 78% | C1=C/COCc2cc(ccc2OCCN2CCCC2)Nc2nccc(n2)-c2cccc(c2)COC/1
MAOB | enzyme activity, inhibitor | 1 µM | inhibition | < 5% | O=C(Nc1cccc(F)c1)c1ccc2c(c1)C(=O)NC2=O
HCK | binding | 1 µM | remaining binding | 108% | COc1ccc2oc(-c3ccc4nc(N)oc4c3)c/c(=N\c3ccccc3NC(=O)CCN)c2c1
